TDP2 absorb: human TDP2 enzyme inhibitors, primary screen, biochemical, epi absorbance, recombinant enzyme; T5PNP hydrolysis, p-nitrophenol absorbance 415 nm; hit rate 0.34% among 370,000; inhibition, % at 12.8 µM;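 active = inhibition above the mean of all tested compounds plus 3 SD, set per campaign, cut at about 25% in these data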
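Material: recombinant human TDP2; quantity: TDP2 enzyme at 120 nM final; medium: Tris-HCl pH 7.5 with MgCl2; compound: single concentration, 12.8 µM nominal, with 1% DMSO; incubation: 2 h enzyme incubation at 37 °C; signal: epi absorbance; measure: percent inhibition; benchmarks: high control without enzyme, low control DMSO plus TDP2; repeats: singlicate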
SIAE inh: human SIAE inhibitors, primary screen, biochemical, fluorescence polarization, FP-Rh probe, 1536-well HTS | Sialate O-acetylesterase (Homo sapiens), Q9HAT2 | SIAE FP-Rh probe binding | inhibition, % at 9.66 µM | hit rate 0.69% among 370,000;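 active = inhibition above a cutoff: mean of compounds within the control limits plus 3 SD of those, cut at about 17% in these data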
ABHD4 inh: ABHD4 inhibitors, primary screen, biochemical, fluorescence polarization, mouse. (Lyso)-N-acylphosphatidylethanolamine lipase (Mus musculus), Q8VD66. purified mABHD4, FP-Rh probe fluorescence polarization. inhibition, % at 8.92 µM. hit rate 0.54% among 370,000;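 active = inhibition exceeding the mean over every tested compound plus 3 SD, cut at about 30% in these data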
Target sequence (Q8VD66 whole entry, looked up): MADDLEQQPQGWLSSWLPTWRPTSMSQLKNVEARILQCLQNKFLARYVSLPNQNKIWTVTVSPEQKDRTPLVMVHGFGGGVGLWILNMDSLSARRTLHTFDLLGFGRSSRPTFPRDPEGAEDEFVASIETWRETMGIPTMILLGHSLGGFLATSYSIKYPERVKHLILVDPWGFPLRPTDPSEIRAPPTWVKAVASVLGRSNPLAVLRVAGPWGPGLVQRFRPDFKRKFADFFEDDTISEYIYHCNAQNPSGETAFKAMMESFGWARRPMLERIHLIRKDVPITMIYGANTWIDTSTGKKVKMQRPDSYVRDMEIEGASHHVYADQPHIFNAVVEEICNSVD
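Assay system: mouse ABHD4 enzyme, wild type / Also added: fluorescent activity-based probe FP-Rh / Doses: single nominal dose of 8.92 µM, 0.89% DMSO final / Timing: 45 min compound pre-incubation plus 60 min probe step, 25 °C / Signal: FP readout, ex 525 nm / em 598 nm / Control set: S159A mutant/DMSO as 100%, compound-well median as 0%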
TCR-CD3 inh: inhibitors of human TCR-CD3 interaction, primary screen, biochemical, fluorescence, TAMRA-labeled TCR probe. inhibition, % at 9.4 µM. T-cell receptor (TCR). hit rate 0.37% among 360,000; in the data active = inhibition above about 19%;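 also: recombinant mutant TCR 2C K166C tagged with TAMRA read by polarization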
HTRA1 inhibitor: HTRA1 serine protease inhibitors, primary screen, biochemical, fluorescence polarization, HTS | Q92743 | recombinant HTRA1, FP-rhodamine activity-based probe | inhibition, % at 5.96 µM | hit rate 0.5% among 340,000 | AID 504803, 2011; in the data active = inhibition above about 36%
PAD4 inh: human PAD4 inhibitors, primary screen, biochemical, fluorescence polarization, 1536-well format; Protein-arginine deiminase type-4 (Homo sapiens), Q9UM07; recombinant PAD4, RCA probe fluorescence polarization; inhibition, % at 6.36 µM; hit rate 0.41% among 330,000;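 active = percent inhibition above a cutoff equal to the mean of all tested compounds plus 3 SD, cut at about 15% in these data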
HTRA1 inh conf: HTRA1 protease inhibitors, retest, confirmation, biochemical, fluorescence polarization. shares compounds with HTRA1 inhibitor. recombinant HTRA1, FP-rhodamine activity-based probe. inhibition, % at 5.96 µM. hit rate 66% among 1,600;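 active = mean inhibition over three repeats above a set limit taken from the earlier primary screen, cut at about 37% in these data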;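 also: inhibitors block probe binding so polarization drops and inhibition rises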
Large screens that a line does not name were inactive (follow-up assays come after a bar, where shown). Most compounds without a hit are left out; they make up all but 2% or so of the library.

CN1CCN(C(c2ccccn2)c2cc(Cl)c3cccnc3c2O)CC1 (centres undefined)	HTRA1 inhibitor 39 | HTRA1 inh conf 66
N#Cc1cccc(S(=O)(=O)NCc2nnc3ccccn23)c1	none
CCc1cccc(CC)c1NC(=O)COC(=O)c1cccc(S(=O)(=O)N2CCc3ccccc3C2)c1	none
CC(C)(C)NC(=S)Nc1ccc(Nc2ccccc2)cc1	HTRA1 inhibitor 46 | HTRA1 inh conf inactive
COCCOC(=O)N(C)C[C@@H]1OCCCC[C@H](C)Oc2ccc(NC(=O)Nc3ccccc3)cc2C(=O)N([C@@H](C)CO)C[C@H]1C	none (no result: TCR-CD3 inh, HTRA1 inhibitor, PAD4 inh)
Cc1ccccc1S(=O)(=O)NC(=O)C1(C)CCN1C(=O)C/C=C/c1ccccc1 (centres undefined)	none (no result: HTRA1 inhibitor, PAD4 inh)
CCOC(=O)CN1C(=O)N[C@@H](c2cccc(C(F)(F)F)c2)[C@@H](C(=O)OC)[C@H]1C	none
CCOc1c(OC(C)=O)ccc(/C=C/c2ccc3cccc(OC(C)=O)c3n2)c1[N+](=O)[O-]	HTRA1 inhibitor 37 (no result: TDP2 absorb, SIAE inh, ABHD4 inh, TCR-CD3 inh) | HTRA1 inh conf inactive
O=C(CN1CCN(S(=O)(=O)c2ccc(Cl)cc2)CC1)c1ccc(O)c(O)c1	HTRA1 inhibitor 43 (no result: TDP2 absorb, SIAE inh, ABHD4 inh, TCR-CD3 inh) | HTRA1 inh conf 44
OC(c1cccc(CN2CCCCC2)c1)c1ncc(-c2ccccc2Cl)[nH]1 (centres undefined)	none (no result: HTRA1 inhibitor, PAD4 inh)
CCCCN(Cc1nc2ccccc2c(=O)[nH]1)C(=O)c1nn(C)c(=O)c2ccccc12	HTRA1 inhibitor 85 (no result: PAD4 inh) | HTRA1 inh conf inactive
COc1ccc(S(=O)(=O)N2C[C@H]3CON(C)[C@H]3C[C@H]2c2ccc(-c3cc4ccccc4o3)cc2)cc1	none (no result: PAD4 inh)
COc1ccccc1N1CCN(Cc2ccc(O)c3ncccc23)CC1	HTRA1 inhibitor 45 | HTRA1 inh conf 53
O=C1CCN(Cc2ccccc2)CCN1[C@H](CO)Cc1ccccc1	none
CC1(OC(=O)C2CCCC2)C(=O)C=C2C=C(c3ccsc3)N(c3ccccc3)C=C2C1=O (centres undefined)	HTRA1 inhibitor 39 | HTRA1 inh conf inactive
CC(C)=CCCC1(C)C=Cc2c(c(C)cc3c2[nH]c2cc(O)ccc23)O1 (centres undefined)	HTRA1 inhibitor 46 | HTRA1 inh conf inactive
CC1(OC(=O)C2CCCC2)C(=O)C=C2C=C(c3ccsc3)N(Cc3ccccc3)C=C2C1=O (centres undefined)	HTRA1 inhibitor 38 | HTRA1 inh conf inactive
CCOC(=O)C1=C(CS(=O)(=O)c2ccc(F)cc2)NC(=O)NC1c1ccc(O)c(O)c1 (centres undefined)	HTRA1 inhibitor 48 | HTRA1 inh conf 52
Nc1[nH]c(C(=O)c2ccc(Br)cc2)c(-c2ccccc2Br)c1C(=O)NCCc1c[nH]c2ccccc12	none (no result: HTRA1 inhibitor, PAD4 inh)
CCc1cc2c(=O)c(-c3nc4ccccc4n3C)c(COCC(=O)O)oc2cc1OC(=O)C(C)(C)C	HTRA1 inhibitor 48 | HTRA1 inh conf inactive
CCOC(=O)N1CCN(S(=O)(=O)c2ccc(C(=O)NNc3nc4c(C)cccc4s3)cc2)CC1	HTRA1 inhibitor 48 | HTRA1 inh conf 168
CC(C)C(=O)NC(c1ccccc1)c1cc([N+](=O)[O-])c2cccnc2c1O (centres undefined)	HTRA1 inhibitor 39 | HTRA1 inh conf 46
CCCCC(=O)NC(c1ccco1)c1cc(Cl)c2cccnc2c1O (centres undefined)	HTRA1 inhibitor 59 | HTRA1 inh conf 65
CC(=O)c1ccc(OCC(=O)Nc2c(C)nn(-c3ccccc3)c2C)cc1	none
O=C(NNc1ccccc1[N+](=O)[O-])Nc1ccc(Cl)c(Cl)c1	none
CC(C)n1c(NCc2ccc(Cl)cc2)nc2ccccc21	none
Cc1ccc(/C=C/C(=O)c2ccccc(=O)c2O)c(C)c1	HTRA1 inhibitor 53 | HTRA1 inh conf 45
CCCCCCCCN	none (no result: HTRA1 inhibitor, PAD4 inh)
Oc1c(C(c2ccc(Cl)cc2)N2CCCC2)cc(Cl)c2cccnc12 (centres undefined)	HTRA1 inhibitor 41 | HTRA1 inh conf 60

Source: PubChem
